Results reported in ChEMBL document CHEMBL1152984, “Design, synthesis, and structure-activity relationships of benzophenone-based tetraamides as novel antibacterial agents” (J Med Chem, 2009).
In brackets after ≈: the same amount, converted by molar mass. Activity calls are given as the source filed them. The calls are words filed in the database; no cut-off is given here.

Tests used:
[1] = tested on: Staphylococcus aureus; assay: Antibacterial activity against Staphylococcus aureus assessed as depolarization at 32 mg/L measured for 60 mins by fluorescence spectrophotometer relative to nisin; type: functional, organism-based
How it was run: (§1)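 Cells were loaded with 0.4 μM diSC3(5) for 1 h at 37 °C, then KCl was added. After compound addition in a stirred cuvette at 37 °C, fluorescence (ex 622, em 670 nm) was followed for 60 min. Cells plus dye gave the background; the change was expressed as % of the nisin control (100%).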

[2] = tested on: Staphylococcus aureus; assay: Antibacterial activity against vancomycin-resistant Staphylococcus aureus; type: functional
[3] = tested on: Nucleic Acid; assay: Binding affinity to DNA AT hairpin (5'-CGAAAAACAAAAAGTTTTTCG- 3') oligonucleotide by ethidium bromide displacement assay; type: nucleic-acid assay
How it was run: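 DNA binding: ethidium bromide (4.0 μM) and AT hairpin (8.0 μM) in 0.1 M Tris-HCl with 25 mM NaCl, pH 7.0, were titrated with compound. Fluorescence (ex 545, em 595 nm) was read after 5 min and corrected for volume. K = K_EB[E]/[agent], where [agent] is the concentration that lowers fluorescence by 50%.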

[4] = tested on: Staphylococcus aureus; assay: Antibacterial activity against methicillin-resistant Staphylococcus aureus; type: functional
[5] = tested on: Staphylococcus aureus; assay: Antibacterial activity against Staphylococcus aureus ATCC 29213 assessed as inhibition of protein synthesis at 0.5 to 8 times MIC treated 5 mins before [3H]leucine challenge measured after 30 mins by [3H]leucine incorporation assay; type: functional, organism-based
How it was run: (§2)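 Cells were added to triplicate wells with compound (0.25-4.0 μg/mL), with 5% DMSO as the no-drug control; protein-synthesis reactions used M9 minimal medium. After 5 min at room temperature, 0.5-1.0 μCi of [3H]thymidine, uridine, N-acetylglucosamine or leucine was added. Reactions ran 15-30 min (60 min for cell wall). Cold-TCA precipitates were filtered, washed and scintillation-counted.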

[6] = tested on: Enterococcus; assay: Antibacterial activity against vancomycin-resistant Enterococcus; type: functional
[7] = tested on: Escherichia coli; assay: Antibacterial activity against Escherichia coli; type: functional
[8] = tested on: Staphylococcus aureus; assay: Antibacterial activity against glycopeptide-intermediate Staphylococcus aureus; type: functional
[9] = tested on: Staphylococcus aureus; assay: Antibacterial activity against Staphylococcus aureus ATCC 29213 assessed as inhibition of RNA synthesis at 0.5 to 8 times MIC treated 5 mins before [3H]uridine challenge measured after 30 mins by [3H]uridine incorporation assay; type: functional, organism-based; how it was run: as §2
[10] = tested on: Staphylococcus aureus; assay: Antibacterial activity against Staphylococcus aureus ATCC 29213 assessed as inhibition of lipid synthesis at 0.5 to 8 times MIC treated 5 mins before [3H]glycerol challenge measured after 60 mins by [3H]glycerol incorporation assay; type: functional, organism-based
How it was run: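 Lipid synthesis: early-exponential S. aureus was mixed in triplicate with compound (0.25-4.0 μg/mL) or cerulenin. After 5 min at room temperature, [3H]glycerol (0.5 μCi) was added. Mixtures were centrifuged, and the organic phase was dried and counted by liquid scintillation.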

[11] = tested on: Staphylococcus aureus; assay: Antibacterial activity against Staphylococcus aureus ATCC 29213 assessed as inhibition of cell wall synthesis at 0.5 to 8 times MIC treated 5 mins before [3H]N-acetylglucosamine challenge measured after 30 mins by [3H]N-acetylglucosamine incorporation assay; type: functional, organism-based
[12] = tested on: Staphylococcus aureus; assay: Antibacterial activity against Staphylococcus aureus assessed as depolarization at 4 mg/L measured for 60 mins by fluorescence spectrophotometer relative to nisin; type: functional, organism-based; how it was run: as §1
[13] = tested on: CHO; assay: Cytotoxicity against CHO cells assessed as cell viability at 25 to 100 times MIC after 24 hrs by MTS assay; type: cell-based, Cricetulus griseus; conditions: chinese hamster
How it was run: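 CHO cells in RPMI-1640 were seeded at 5000 cells/well, allowed to attach overnight, then exposed to 25, 50 and 100 mg/L for 24 h. MTS was added for 120 min and absorbance read at 505 nm. Results are % versus untreated controls (with or without 5% DMSO), from at least three experiments.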

[14] = tested on: Staphylococcus aureus; assay: Antibacterial activity against Staphylococcus aureus ATCC 29213 assessed as inhibition of DNA synthesis at 0.5 to 8 times MIC treated 5 mins before [3H]thymidine challenge measured after 30 mins by [3H]thymidine incorporation assay; type: functional, organism-based; how it was run: as §2
[15] = tested on: Staphylococcus aureus; assay: Antibacterial activity against Staphylococcus aureus ATCC 29213 assessed as inhibition of DNA synthesis at 8 times MIC treated 5 mins before [3H]thymidine challenge measured after 30 mins by [3H]thymidine incorporation assay; type: functional, organism-based; how it was run: as §2
[16] = tested on: Nucleic Acid; assay: Binding affinity to Staphylococcus aureus DNA at 25 to 200 ug/mL by Hoescht dye competition assay; type: nucleic-acid assay
How it was run: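 Compounds at 25, 50, 100, 150 and 200 mg/L were added in triplicate, and the drop in emission at 461 nm was measured against Hoechst-stained untreated cells.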

[17] = tested on: Nucleic Acid; assay: Binding affinity to Escherichia coli DNA at 25 to 200 ug/mL by Hoescht dye competition assay; type: nucleic-acid assay
[18] = tested on: Staphylococcus aureus; assay: Antibacterial activity against Staphylococcus aureus ATCC 29213 assessed as inhibition of protein synthesis at 8 times MIC treated 5 mins before [3H]leucine challenge measured after 30 mins by [3H]leucine incorporation assay; type: functional, organism-based; how it was run: as §2
[19] = tested on: Staphylococcus aureus; assay: Antibacterial activity against Staphylococcus aureus ATCC 29213 assessed as inhibition of RNA synthesis at 8 times MIC treated 5 mins before [3H]uridine challenge measured after 30 mins by [3H]uridine incorporation assay; type: functional, organism-based; how it was run: as §2
[20] = tested on: Staphylococcus aureus; assay: Antibacterial activity against Staphylococcus aureus ATCC 29213 assessed as inhibition of lipid synthesis at 8 times MIC treated 5 mins before [3H]glycerol challenge measured after 60 mins by [3H]glycerol incorporation assay; type: functional, organism-based
How it was run: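 S. aureus at early exponential phase, 0.1 mL cells in triplicate tubes with agent (0.25-4.0 μg/mL) or cerulenin control. Pre-incubated 5 min at room temperature before adding [3H]glycerol at 0.5 μCi. After centrifugation, the organic phase was dried and counted by liquid scintillation.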

[21] = tested on: Staphylococcus aureus; assay: Antibacterial activity against Staphylococcus aureus assessed as depolarization at […] measured for 60 mins by fluorescence spectrophotometer relative to nisin; type: functional, organism-based; how it was run: as §1
[22] = tested on: Staphylococcus aureus; assay: Antibacterial activity against Staphylococcus aureus ATCC 29213 assessed as inhibition of cell wall synthesis at 8 times MIC treated 5 mins before [3H]N-acetylglucosamine challenge measured after 30 mins by [3H]N-acetylglucosamine incorporation assay; type: functional, organism-based
How it was run: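 Culture added to triplicate wells with agent (0.25-4.0 μg/mL) or 5% DMSO no-drug control. Pre-incubated 5 min at room temperature, then [3H]N-acetylglucosamine at 0.5-1.0 μCi. Stopped with cold 5% TCA and held 30 min on ice. Precipitate filter-collected, washed, and scintillation counted. Vancomycin was the positive control.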

| SMILES | MIC [2] [µg/mL] | Ka [3] [×10⁶ /M] | MIC [4] [µg/mL] | other results |
| --- | --- | --- | --- | --- |
| Cn1cc(NC(=O)CCCCCCCCCCCC(=O)Nc2cc(C(=O)NCCN3CCCC3)n(C)c2)cc1C(=O)NCCN1CCCC1 | > 32 | 0.021 | > 32 | Activity [1]: inactive |
| Cn1cc(NC(=O)c2ccc(C(=O)c3ccc(C(=O)Nc4cc(C(=O)NCCN5CCCCC5)n(C)c4)cc3)cc2)cc1C(=O)NCCN1CCCCC1 | 1 (≈ 1.36 µM) | 0.931 | 0.5 (≈ 0.68 µM) | Activity [5]: inactive; MIC [6]: 4 µg/mL (≈ 5.44 µM); MIC [7]: 16 µg/mL (≈ 21.8 µM); MIC [8]: 0.5 µg/mL (≈ 0.68 µM); Activity [9]: inactive; Activity [10]: inactive; Activity [11]: inactive; Activity [12]: Active; Activity [13]: Not Active; Activity [14]: inactive |
| Cn1cc(NC(=O)c2ccc(C(=O)c3ccc(C(=O)Nc4cn(C)c(C(=O)NCCN5CCCC5)n4)cc3)cc2)nc1C(=O)NCCN1CCCC1 | 32 (≈ 45.1 µM) | – | 32 (≈ 45.1 µM) | – |
| O=C(O)c1cn(C2CC2)c2cc(N3CCNCC3)c(F)cc2c1=O | – | – | – | Activity [15]: Active |
| Cn1cc(NC(=O)c2ccc(C(=O)c3ccccc3)cc2)cc1C(=O)NCCN1CCCC1 | – | 0.106 | – | – |
| Cn1cc(NC(=O)c2ccc(Cc3ccc(C(=O)Nc4cc(C(=O)NCCN5CCCC5)n(C)c4)cc3)cc2)cc1C(=O)NCCN1CCCC1 | > 32 | 0.154 | > 32 | – |
| CN(C)c1ccc(NC(=O)c2nc(NC(=O)c3ccc(C(=O)c4ccc(C(=O)Nc5cn(C)c(C(=O)Nc6ccc(N(C)C)cc6)n5)cc4)cc3)cn2C)cc1 | > 32 | – | > 32 | – |
| CN1CCN(CCCNC(=O)c2cc(NC(=O)c3ccc(C(=O)c4ccc(C(=O)Nc5cc(C(=O)NCCCN6CCN(C)CC6)n(C)c5)cc4)cc3)cn2C)CC1 | > 32 | 0.108 | > 32 | Activity [16]: inactive; Activity [17]: inactive |
| CC(=O)NC[C@H]1CN(c2ccc(N3CCOCC3)c(F)c2)C(=O)O1 | – | – | – | Activity [18]: Active |
| CO[C@H]1/C=C/O[C@@]2(C)Oc3c(C)c(O)c4c(O)c(c(/C=N/N5CCN(C)CC5)c(O)c4c3C2=O)NC(=O)/C(C)=C\C=C\[C@H](C)[C@H](O)[C@@H](C)[C@@H](O)[C@@H](C)[C@H](OC(C)=O)[C@@H]1C | – | – | – | Activity [19]: Active |
| Cn1cc(NC(=O)CCCCCCCCCCCC(=O)Nc2cc(C(=O)NCCN3CCCCC3)n(C)c2)cc1C(=O)NCCN1CCCCC1 | > 32 | 0.0125 | > 32 | – |
| Cn1cc(NC(=O)c2ccc(C(=O)c3ccc(C(=O)Nc4cc(C(=O)NCCN5CCOCC5)n(C)c4)cc3)cc2)cc1C(=O)NCCN1CCOCC1 | 8 (≈ 10.8 µM) | – | 4 (≈ 5.41 µM) | – |
| C/C=C/C/C=C/CCC(=O)[C@H]1O[C@H]1C(N)=O | – | – | – | Activity [20]: Active |
| Cn1cc(NC(=O)c2ccc(C(=O)c3ccc(C(=O)Nc4cn(C)c(C(=O)NCCN5CCCCC5)n4)cc3)cc2)nc1C(=O)NCCN1CCCCC1 | 8 (≈ 10.9 µM) | – | 4 (≈ 5.43 µM) | Activity [16]: Active; Activity [17]: Active |
| Cn1cc(NC(=O)c2ccc(C(=O)c3ccc(C(=O)Nc4cn(C)c(C(=O)NCCN5CCOCC5)n4)cc3)cc2)nc1C(=O)NCCN1CCOCC1 | > 32 | – | > 32 | – |
| Cn1cc(NC(=O)c2ccc(C(O)c3ccc(C(=O)Nc4cc(C(=O)NCCN5CCCCC5)n(C)c4)cc3)cc2)cc1C(=O)NCCN1CCCCC1 | > 32 | 0.0098 | > 32 | – |
| Cn1cc(NC(=O)c2ccc(C(=O)c3ccc(C(=O)Nc4cc(C(=O)NCCN5CCCC5)n(C)c4)cc3)cc2)cc1C(=O)NCCN1CCCC1 | 2 (≈ 2.83 µM) | 0.679 | 1 (≈ 1.41 µM) | Activity [16]: Active; MIC [6]: 4 µg/mL (≈ 5.66 µM); MIC [7]: 16 µg/mL (≈ 22.6 µM); Activity [17]: Active; MIC [8]: 0.5 µg/mL (≈ 0.707 µM); Activity [21]: Active; Activity [13]: Not Active |
| CN(C)c1ccc(NC(=O)c2cc(NC(=O)c3ccc(C(=O)c4ccc(C(=O)Nc5cc(C(=O)Nc6ccc(N(C)C)cc6)n(C)c5)cc4)cc3)cn2C)cc1 | > 32 | 0.391 | > 32 | – |
| Cn1cc(NC(=O)c2ccc(C(=O)c3ccccc3)cc2)cc1C(=O)NCCN1CCCCC1 | – | 0.227 | – | – |
| Cn1cc(NC(=O)c2ccc(Cc3ccc(C(=O)Nc4cc(C(=O)NCCN5CCCCC5)n(C)c4)cc3)cc2)cc1C(=O)NCCN1CCCCC1 | > 32 | 0.0238 | > 32 | – |
| CN(C)CCCNC(=O)c1cc(NC(=O)c2ccc(C(=O)c3ccc(C(=O)Nc4cc(C(=O)NCCCN(C)C)n(C)c4)cc3)cc2)cn1C | 16 (≈ 23.4 µM) | 1 | 8 (≈ 11.7 µM) | MIC [8]: 8 µg/mL (≈ 11.7 µM) |
| Cn1cc(NC(=O)c2ccccc2)cc1C(=O)NCCN1CCCC1 | > 32 | 0.11 | > 32 | – |
| Cn1cc(NC(=O)c2ccc(C(O)c3ccc(C(=O)Nc4cc(C(=O)NCCN5CCCC5)n(C)c4)cc3)cc2)cc1C(=O)NCCN1CCCC1 | > 32 | 0.175 | > 32 | – |
| CN[C@H](CC(C)C)C(=O)N[C@H]1C(=O)N[C@@H](CC(N)=O)C(=O)N[C@H]2C(=O)N[C@H]3C(=O)N[C@H](C(=O)N[C@H](C(=O)O)c4cc(O)cc(O)c4-c4cc3ccc4O)[C@H](O)c3ccc(c(Cl)c3)Oc3cc2cc(c3O[C@@H]2O[C@H](CO)[C@@H](O)[C@H](O)[C@H]2O[C@H]2C[C@](C)(N)[C@H](O)[C@H](C)O2)Oc2ccc(cc2Cl)[C@H]1O | – | – | – | Activity [22]: Active |
| Cn1cc(NC(=O)c2ccccc2)cc1C(=O)NCCN1CCCCC1 | > 32 | 0.173 | > 32 | – |
